Compounds with a hit are over-represented: about 0.55% of the library has one in this group of screens.
TRPML3 agonist: agonists of human TRPML3 channel | HEK293 TRPML3-YFP, Fluo-8 calcium fluorescence; 100% = the carbachol control signal | Q8TDD5 | activation, % at 3 µM | 220,000 tested, 0.29% active;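 active = activation above its plate's cutoff, the mean activation of the plate's test wells plus 3 SD, cut at about 12% in these data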;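 note: 0% = DMSO only wells and 100% = carbachol wells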
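system = HEK293 cells stably carrying human TRPML3-YFP | doses = one concentration, 3 µM nominal, 0.3% DMSO | timing = dye loading 1 h 37 °C then 30 min ambient, 125 s read | detection = Fluo-8 calcium dye fluorescence, ex 470-495, em 515-575 nm | benchmarks = high control carbachol 87 µM, low control DMSO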
V1R ag counter: activates human V1a receptor in oxytocin agonist counter-screen; P37288; CHO-V1R cells, Fluo-8 calcium fluorescence, agonist mode; 0% DMSO, 100% 3 nM vasopressin; activation, % at 3 µM; 320,000 tested, 0.25% active;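 active = activation above the mean activation of all tested compounds plus 3 SD, per screening run, cut at about 20% in these data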;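 note: signal is peak over basal fluorescence ratio across a 100 second FLIPR read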
Target sequence (P37288 whole entry, looked up): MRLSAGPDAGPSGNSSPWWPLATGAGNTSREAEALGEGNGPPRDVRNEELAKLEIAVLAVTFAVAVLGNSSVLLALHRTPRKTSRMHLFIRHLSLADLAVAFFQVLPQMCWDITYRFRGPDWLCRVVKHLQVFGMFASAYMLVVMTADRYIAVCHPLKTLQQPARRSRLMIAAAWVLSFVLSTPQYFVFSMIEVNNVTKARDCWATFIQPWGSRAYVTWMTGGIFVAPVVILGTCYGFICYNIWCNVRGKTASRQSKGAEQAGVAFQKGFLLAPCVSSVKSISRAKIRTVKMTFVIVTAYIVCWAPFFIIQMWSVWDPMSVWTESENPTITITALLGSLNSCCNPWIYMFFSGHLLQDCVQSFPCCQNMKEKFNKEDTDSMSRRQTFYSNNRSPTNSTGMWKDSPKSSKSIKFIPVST
OXTR potentiator: potentiators of human oxytocin receptor | 320,000 tested, 0.061% active | P30559 | activation, % at 3 µM | CHO-OTR cells, Fluo-8 calcium fluorescence, potentiator mode; 0% = oxytocin EC15, 100% = EC100;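 active = activation above that plate's cutoff, the mean activation of tested compounds plus 3 SD, cut at about 6.6% in these data, passing the limit was not always enough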;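 note: 100% uses oxytocin at 75 nM as the full agonist control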
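Replication – single well per compound, singlicate · Assay system – CHO cell line stably expressing human OTR · Timing – 6 min pre-incubation, 100 s read · Measure – normalized max/min fluorescence ratio, % activation · Doses – 3.0 µM, one dose · Detection – Fluo-8 calcium dye fluorescence · Probe or stimulus – oxytocin near EC15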
TRPN1 ag: zebrafish TRPN1 (NompC) channel agonism | HEK293 zebrafish TRPN1-YFP, Fluo-8 calcium fluorescence; 100% = response to 87 µM carbachol | activation, % at 3 µM | 220,000 tested, 0.18% active | AID 1424;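 active = activation above its plate's cutoff, the mean activation of test wells on that plate plus 3 SD, cut at about 19% in these data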;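 note: 0% = DMSO alone and 100% = 87 µM carbachol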
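Material – zebrafish TRPN1-YFP in HEK293 cells · Doses – 3 µM single point · Schedule – dye 1 h 37 °C plus 30 min RT · Signal – Fluo-8 calcium fluorescence, excitation 470-495 nm, emission 515-575 nm · Read-out – % activation versus carbachol response · Control set – carbachol high, DMSO low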
OXTR ag: human OXTR agonism; P30559; CHO-OTR cells, Fluo-8 calcium fluorescence; normalized: DMSO 0%, oxytocin 100%; activation, % at 3 µM; 320,000 tested, 0.32% active;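 active = activation above the mean of all tested compounds plus 3 SD, cutoff set per screening run, cut at about 20% in these data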;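 note: peak over basal fluorescence ratio from a 100 s FLIPR kinetic read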
Numbers without * were called inactive; . = no result shown.

SMILES	TRPML3 agonist	V1R ag counter	OXTR potentiator	TRPN1 ag	OXTR ag
COCc1nnc(SCC(=O)NCc2ccccc2)n1-c1ccccc1	-0.6	1.6	-3.4	24.8*	0.3
COc1ccc(C(=O)/C=C/c2ccccc2)c(OC)c1	-0.2	-1.5	-6.2	-1.1	-1.6
CC(=O)N(c1nc(/C=C\C(=O)O)cs1)c1ccccc1F	0.7	11.4	-1.8	1.6	-0.3
Cc1c(NC(=S)NC(=O)Cc2ccccc2)cccc1C(=O)O	0.8	-0.1	-4.1	0.6	-0.4
CC(NC(=O)Nc1nnc(C(F)(F)F)s1)(C(F)(F)F)C(F)(F)F	21.2*	9.0	-10.5	25.8*	13.7
O=C(/C=C/c1cccc(O)c1)c1cccnc1	3.6	0.9	-1.6	1.0	1.1
Cc1ccccc1C(=O)NNC(=S)NC(=O)c1ccc(Cl)cc1Cl	56.6*	84.6*	-14.0	71.7*	73.5*
CN1CCN(C2=CC3=CC(=C(C#N)C#N)CCC3CC2)CC1 (stereo unspecified)	328.9*	.	.	617.2*	.
CC1=Nc2ccccc2/C1=C/c1sc(=N)n(-c2nccs2)c1O	7.8	25.7*	-11.0	15.6	22.9*
CCN1CCN(c2c(/C=C3\SC(=S)N(Cc4ccco4)C3=O)c(C)c(C#N)c(=O)n2C)CC1	3.6	20.3*	-10.0	2.4	14.4
COc1ccc(C)cc1NC(=O)c1ccccc1NS(=O)(=O)c1ccc(Cl)s1	14.4*	8.5	-15.7	22.3*	13.4
O=C(Nc1nnc(C(F)(F)F)s1)c1ccc(Br)s1	19.3*	9.2	-8.5	28.7*	19.3
CCOc1ccc(N=C2NC(=O)S/C2=C\c2ccc(Cl)cc2)cc1	0.9	0.5	-12.0	1.7	-1.0
Cn1c(CNC(=O)c2ccco2)nnc1SCC(=O)Nc1ccccc1Cl	.	-0.8	-10.0	.	-0.5
Cc1cc(Cl)ccc1NC(=O)CN1CCN(C(=O)c2ccco2)CC1	.	-0.2	-11.1	.	0.3
CNC(=O)c1c(NC(=O)CS(=O)(=O)c2ccccc2)sc(C)c1C	.	-1.1	-7.4	.	-0.3
CCOc1ccc(NS(=O)(=O)c2ccc(C(=O)N3CCCC(C)C3)cc2)cc1 (stereo unspecified)	.	39.3*	-9.8	.	47.1*
CCOC(=O)Cn1c(=O)oc2cc(S(=O)(=O)NCCc3ccc(C)cc3)ccc21	1.6	10.2	-10.1	3.6	13.2
CCCCC[C@@H]1C=C(C(=O)O)[C@H](c2ccc(OC)c(OC)c2)N1S(=O)(=O)c1ccc(C)cc1	.	1.0	-3.5	.	-0.6
CC/C(=N\NC(=O)CNC(=O)/C=C/c1ccc(OC)cc1)c1ccccc1	.	1.8	-2.6	.	-0.1
CN1CCC(N(C)S(=O)(=O)c2ccc(NC(=O)COc3ccc(F)cc3)cc2)CC1	.	2.8	-3.0	.	4.5
CCC1=NN2C(=N)/C(=C/c3cc(C)n(Cc4ccccc4)c3C)C(=O)N=C2S1	0.3	69.4*	-21.7	0.4	52.7*
CN(C)c1ccc(/C=C(\C#N)C(=O)c2ccccc2)cc1	38.2*	53.3*	-24.2	58.2*	80.0*
COC(=O)c1ccc(C(=O)OC)c(NC(=S)N2CCN(c3ccccn3)CC2)c1	-0.4	-1.4	4.5	-0.9	-2.1
CN(C)c1ccc(/C=C/C(=O)c2cccnc2)cc1	33.5*	86.0*	-18.9	42.5*	90.1*
CCN1CCN(C2=CC3=CC(=C(C#N)C#N)CCC3CC2)CC1 (stereo unspecified)	310.2*	.	.	395.3*	.
Cc1ccc(NS(=O)(=O)c2ccc(C(=O)NC3CCN(Cc4ccccc4)CC3)cc2)cc1	.	20.8*	-10.1	.	21.5*
Cc1cc(=O)c2cccc(Br)c2[nH]1	1.0	1.0	-6.2	0.9	1.4
CC(C)S(=O)(=O)c1csc(NC(=O)Nc2ccc(Cl)cc2)c1	6.6	17.3	-18.1	21.2*	10.4
CSc1ccc(Cn2nnc(C(=O)NCc3ccccc3)c2N)cc1	11.3	36.3*	-26.3	18.8	35.5*

Screening data deposited in PubChem by The Scripps Research Institute Molecular Screening Center.
